Source: ChEMBL document CHEMBL3297735, “Optimization of troglitazone derivatives as potent anti-proliferative agents: towards more active and less toxic compounds” (Eur J Med Chem, 2014)

Assays:
HCT-116 = assay: Cytotoxicity against human HCT116 cells assessed as cell viability at 10 uM after 72 hrs by MTS assay in presence of 10% fetal calf serum relative to control; format: functional; details: HCT-116, 72 h, read-out: Activity
MCF7 = assay: Cytotoxicity against human MCF7 cells assessed as cell viability at 10 uM after 72 hrs by MTS assay in presence of 10% fetal calf serum relative to control; format: functional; details: MCF7, 72 h, read-out: Activity
Method in brief: (§1)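 Cells were grown in RPMI with L-glutamine, 10% FCS, penicillin/streptomycin and fungizone at 37 °C under 5% CO2. Wells were seeded with 1900 cells for MCF-7 or 1300 cells for MDA-MB-231. After 24 h, compound was added from a 10 mM DMSO stock (final DMSO 1%) for 72 h, with DMSO-only controls. Viable cells were read by MTS at 490 nm and expressed as % of untreated. Mean ± SEM, N = 3.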

MDA-MB-231 = assay: Cytotoxicity against human MDA-MB-231 cells assessed as cell viability at 10 uM after 72 hrs by MTS assay in presence of 10% fetal calf serum relative to control; format: functional; details: MDA-MB-231, 72 h, read-out: Activity; method in brief: as §1
[1] = Cytotoxicity against human MDA435 cells assessed as cell viability at 10 uM after 72 hrs by MTS assay in presence of 10% fetal calf serum relative to control; format: functional; details: MDA-MB-435, 72 h, read-out: Activity
[2] = Cytotoxicity against human MiaPaCa cells assessed as cell viability at 10 uM after 72 hrs by MTS assay in presence of 10% fetal calf serum relative to control; format: functional; details: MIA PaCa-2, 72 h, read-out: Activity
HepG2 = assay: Cytotoxicity against human HepG2 cells assessed as cell viability at 10 uM after 72 hrs by MTS assay in presence of 10% fetal calf serum relative to control; format: functional; details: HepG2, 72 h, read-out: Activity
PC-3 = assay: Cytotoxicity against human PC3 cells assessed as cell viability at 10 uM after 72 hrs by MTS assay in presence of 10% fetal calf serum relative to control; format: functional; details: PC-3, 72 h, read-out: Activity
LNCaP = assay: Cytotoxicity against human LNCAP cells assessed as cell viability at 10 uM after 72 hrs by MTS assay in presence of 10% fetal calf serum relative to control; format: functional; details: read-out: Activity
[3] = Cytotoxicity against human hepatocytes assessed as cell viability at 100 uM after 90 mins by MTT assay relative to control; format: cell-based, Hepatocyte; details: read-out: Activity
Method in brief: (§2)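 Cryopreserved human hepatocytes were plated at 0.1 × 10⁶ cells/well and exposed to compound for 90 min. MTT was then added for 30 min at 37 °C, plates were centrifuged, and formazan was dissolved in DMSO. Absorbance was read at 595 nm. Surviving cells are expressed as % of non-treated cells ± SEM.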

[4] = Cytotoxicity against human hepatocytes assessed as cell viability at 200 uM after 90 mins by MTT assay relative to control; format: cell-based, Hepatocyte; details: read-out: Activity; method in brief: as §2

Row | Compound | viability at 10 µM (HCT-116) | viability at 10 µM (MCF7) | viability at 10 µM (MDA-MB-231) | viability at 10 µM [1] | viability at 10 µM [2] | viability at 10 µM (HepG2) | viability at 10 µM (PC-3) | viability at 10 µM (LNCaP) | viability at 1.5 h, 100 µM [3] | viability at 1.5 h, 200 µM [4]
1 | Cc1c(C)c2c(c(C)c1OC(=O)CCCCCCCNC(=O)OC(C)(C)C)CCC(C)(COc1ccc(/C=C3\SC(=O)NC3=O)cc1)O2 (stereo not drawn) | 37% | 62.5% | 42.2% | 51.5% | 53.8% | 18.4% | 62% | 21.1% | 79.3% | 74.7%
2 | Cc1c(C)c2c(c(C)c1O)CCC(C)(COc1ccc(CC3SC(=O)NC3=O)cc1)O2 (stereo not drawn) [TROGLITAZONE] | 90.7% | 96.7% | 88.1% | 87.8% | 98.3% | 85.8% | 86.2% | 82.8% | 52.2% | 22.5%
3 | O=C1S/C(=C\c2ccc(O)cc2)C(=O)N1C/C=C/c1ccccc1 | 17.4% | 35% | 8.7% | 18.3% | 16.2% | 41.3% | 57.1% | 63.4% | 88.8% | 62.7%
4 | CCOC(=O)C1(C)CCc2c(C)c(/C=C3\SC(=O)N(Cc4ccccc4)C3=O)c(C)c(C)c2O1 (racemic) | 88% | 97.2% | 68.8% | 81.4% | 86% | 69.2% | 98.3% | 87.5% | – | –
5 | CC1(CN2C(=O)S/C(=C\c3cc(Br)c(O)c(Br)c3)C2=O)CCCCC1 | 13% | 23.8% | 46.9% | 30.6% | 34.7% | 25.8% | 52.9% | 18.8% | 42.1% | 30.3%
6 | COc1cc(/C=C2\SC(=O)N(Cc3ccccc3)C2=O)cc(OC)c1OC | 55.9% | 74.7% | 51.5% | 78.8% | 69.8% | 63.8% | 67.9% | 76.2% | – | –
7 | Cc1c(C)c2c(c(C)c1O)CCC(C)(COc1ccc(/C=C3\SC(=O)N(C)C3=O)cc1)O2 (racemic) | 68.4% | 100% | 64.3% | 94.7% | 80.2% | 60.3% | 85.5% | 66.8% | 147% | 127%
8 | O=C1S/C(=C\c2ccc(O)cc2)C(=O)N1Cc1ccccc1 | 29.8% | 43.9% | 24.5% | 30.9% | 25.6% | 54.5% | 65.8% | 77.6% | 40.8% | 18%
9 | Cc1c(C)c2c(c(C)c1OC(=O)OC(C)(C)C)CCC(C)(/C=C1\SC(=O)N(Cc3ccccc3)C1=O)O2 (racemic) | 90.5% | 76.5% | 75.4% | 67.6% | 75.3% | 76.3% | 82.4% | 96.2% | – | –
10 | Cc1c(C)c2c(c(C)c1OC(=O)OC(C)(C)C)CCC(C)(CN1C(=O)S/C(=C\c3ccc(O)cc3)C1=O)O2 (racemic) | 30.1% | 85.7% | 57.9% | 66% | 72.2% | 23.4% | 85.1% | 55% | 65.1% | 37.8%
11 | Cc1c(C)c2c(c(C)c1OC(=O)CCCCCCCN)CCC(C)(COc1ccc(/C=C3\SC(=O)N(C)C3=O)cc1)O2 (racemic) | 0.6% | 0% | 0% | 0% | 0% | 7.9% | 2.4% | 9.3% | 84.5% | 54.4%
12 | O=C1S/C(=C\c2ccc(Cl)cc2)C(=O)N1Cc1ccccc1 | 84% | 100% | 73% | 88.8% | 88.3% | 79.3% | 95.5% | 85.5% | – | –
13 | O=C(O)c1ccccc1-c1ccc(CN2C(=O)S/C(=C\c3ccc(O)cc3)C2=O)cc1 | 97.6% | 99.6% | 94.9% | 100% | 99.3% | 89.8% | 95.6% | 90.1% | – | –
14 | Cc1c(C)c2c(c(C)c1O)CCC(C)(CN1C(=O)S/C(=C\c3ccc(O)cc3)C1=O)O2 (racemic) | 5.3% | 5.2% | 4.8% | 13.4% | 0% | 20.8% | 36.3% | 48.9% | 110% | 103%
15 | O=C1S/C(=C\c2ccc([N+](=O)[O-])cc2)C(=O)N1Cc1ccccc1 | 93.9% | 80.2% | 64.6% | 86% | 84.9% | 79.4% | 72.3% | 77.9% | – | –
16 | COc1ccc(/C=C2\SC(=O)N(Cc3ccccc3)C2=O)cc1 | 82.1% | 100% | 89.5% | 92.7% | 99.3% | 87.9% | 91.4% | 100% | – | –
17 | CC(C)(C)OC(=O)c1ccccc1-c1ccc(CN2C(=O)S/C(=C\c3ccc(O)cc3)C2=O)cc1 | 61.6% | 80.3% | 51.9% | 66.8% | 59.9% | 22.8% | 49.9% | 32.4% | – | –
18 | O=C1S/C(=C\c2ccccc2)C(=O)N1Cc1ccccc1 | 85.4% | 95.6% | 81.6% | 89.9% | 88.8% | 85% | 82.4% | 90.8% | – | –
19 | Cc1c(C)c2c(c(C)c1CCCCCCNC(=O)OC(C)(C)C)CCC(C)(COc1ccc(/C=C3\SC(=O)NC3=O)cc1)O2 (racemic) | 45.2% | 75.5% | 49.3% | 60.9% | 69.7% | 22.7% | 73.7% | 32.2% | 85.1% | 80.3%
20 | Cc1c(C)c2c(c(C)c1O)CCC(C)(/C=C1\SC(=O)N(Cc3ccccc3)C1=O)O2 (racemic) | 81% | 94.2% | 88% | 75.7% | 80.7% | 71.5% | 83.4% | 84.6% | – | –
21 | Cc1c(C)c2c(c(C)c1O)CCC(C)(COc1ccc(/C=C3\SC(=O)N(Cc4ccccc4)C3=O)cc1)O2 (racemic) | 43% | 85.3% | 76.4% | 88.7% | 100% | 63.2% | 100% | 85.7% | – | –
